Test results from ChEMBL document CHEMBL1123833, “Novel inhibitors of rat lens aldose reductase: N-[[(substituted amino)phenyl]sulfonyl]glycines” (J Med Chem, 1987).

What was measured:
[1] = target: Aldo-keto reductase family 1 member B1 (Rattus norvegicus) (UniProt P07943); test: Inhibition of rat aldose reductase activity at 100 uM.
Procedure, shortened: (§1)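 Crude rat lens enzyme: 50 lenses homogenized in distilled water and spun at 10000 rpm for 10 min at 0–5 °C. Supernatant diluted so the control rate was 0.010 ± 0.002 A/min. Reaction in 0.1 M phosphate pH 6.2 with 0.104 mM NADPH, started with 10 mM DL-glyceraldehyde. NADPH loss read at 340 nm for 3.0 min against a glyceraldehyde-free blank. Inhibitor tested at 100 μM; % inhibition vs substrate-only control, reported with SEM.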

[2] = target: Aldo-keto reductase family 1 member B1 (Rattus norvegicus, UniProt P07943); test: Inhibition of rat aldose reductase enzyme.
Procedure, shortened: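 Rat lens supernatant (homogenized in water, spun at 0–5 °C, diluted to a control rate of 0.010 ± 0.002 A/min). Assayed in 0.1 M phosphate pH 6.2, 0.104 mM NADPH, 10 mM DL-glyceraldehyde, following A340 decrease for 3.0 min. Four inhibitor concentrations, three determinations each. IC50 from least-squares fit of the log dose-response curve.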

[3] = target: Aldo-keto reductase family 1 member B1 (Rattus norvegicus) (UniProt P07943); test: Compound was tested for percent inhibition of aldose reductase inhibitory activity using rat lens assay at concentration of 100 uM; procedure, shortened: as §1

Row | inhibition [1] [%] | IC50 [2] [µM] | inhibition [3] [%] | Compound
1 | 81 | 0.41 | – | O=C(O)CNS(=O)(=O)c1ccc(NC(=O)c2ccccc2)cc1
2 | 71 | 7.04 | – | O=C(O)CNS(=O)(=O)c1ccc(NCc2ccccc2)cc1
3 | 72 | 0.69 | – | O=C(O)CNS(=O)(=O)c1ccc(NC(=O)/C=C/c2ccccc2)cc1
4 | 74 | 38 | – | Nc1ccccc1S(=O)(=O)NCC(=O)O
5 | – | 2.17 | 100 | O=C(O)CNS(=O)(=O)c1ccc(NC(=O)Cc2ccccc2)cc1
6 | 79 | 7.12 | – | O=C(O)CNS(=O)(=O)c1cccc(NC(=O)c2ccccc2)c1
7 | 76 | 16 | – | Nc1ccc(S(=O)(=O)NCC(=O)O)cc1
8 | 88 | 4.22 | – | CC(=O)Nc1ccc(S(=O)(=O)NCC(=O)O)cc1
9 | 65 | 8.42 | – | O=C(O)CNS(=O)(=O)c1ccc(N/C(S)=N/c2ccccc2)cc1
10 | 82 | 6.03 | – | O=C(O)CNS(=O)(=O)c1ccc(NC(=O)OCc2ccccc2)cc1
11 | 83 | 2.75 | – | O=C(O)CNS(=O)(=O)c1ccc(NC(=O)Nc2ccccc2)cc1
12 | 79 | 3.5 | – | O=C(O)CNS(=O)(=O)c1ccc(NC(=O)COCc2ccccc2)cc1
13 | 86 | 11.5 | – | O=C(O)CNS(=O)(=O)c1ccc(NC(=O)CCc2ccccc2)cc1
14 | 52 | 78 | – | O=C(O)CNS(=O)(=O)c1ccccc1NC(=O)c1ccccc1
15 | 87 | 2.64 | – | O=C(O)CNS(=O)(=O)c1ccc(NC(=O)COc2ccccc2)cc1
16 | 80 | 10.9 | – | CN(C)c1ccc(S(=O)(=O)NCC(=O)O)cc1
17 | 73 | 29 | – | Nc1cccc(S(=O)(=O)NCC(=O)O)c1
